Results as given in ChEMBL document CHEMBL4837218, “Synthesis and in vitro antitumour activity of 4(R)-methyl-3-O-phosphonomethyl-α-l-threose nucleosides” (Eur J Med Chem, 2021).
Active and inactive are the calls of the source. The rule behind the calls is not given here.

How the values were obtained:
MCF7 [1] = assay: Induction of G2/M phase cell cycle arrest in human MCF7 cells assessed as downregulation of p-cdc2 protein expression at 4 uM measured after 48 hrs in presence of cdc25c inhibitor, NSC663284 by western blot analysis; format: functional, cell-based
Procedure, shortened: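 Four groups (untreated, test compound, 0.3 NSC663284, combination) treated 48 h before protein extraction. Lysates resolved by SDS-PAGE (5–15%) and blotted to nitrocellulose. Blocked 2 h in 5% milk/PBS-0.1% Tween 20, primary antibody overnight at 4 °C, biotinylated secondary 1 h. Detected on X-ray film and quantified by densitometry.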

MCF7 [2] = assay: Cell cycle arrest in human MCF7 cells assessed as accumulation of cells at G2/M phase at 4 uM in presence of inhibitor cdc25c inhibitor, NSC663284 measured after 48 hrs by PI staining based flow cytometry; format: functional
Procedure, shortened: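 Four arms (untreated, test compound alone, 0.3 NSC663284 alone, combination) applied to cells for 48 h. Cells were fixed in 70% ice-cold ethanol at 4 °C overnight and stained with RNase/PI for 30 min in the dark. G2/M fraction was read by flow cytometry.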

A549 = assay: Antiproliferative activity against human A549 cells assessed as cell growth inhibition measured after 72 hrs by MTT assay; format: functional, cell-based; conditions: A549, 72 h
Procedure, shortened: (§1)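 Cells seeded at 3000 exponentially growing cells/well and incubated 12 h at 37 °C. Medium then replaced with fresh medium containing graded compound concentrations for 72 h; 5-FU positive control. MTT (5 mg/mL solution) added for 4 h, formazan dissolved in DMSO, absorbance read at 570 nm (reference 630 nm). Relative percentage inhibition of viable cells calculated; IC50 reported as mean ± standard deviation.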

MCF7 [3] = assay: Antiproliferative activity against human MCF7 cells assessed as reduction in cell viability at 0.06 to 16 uM measured after 24 to 72 hrs by MTT assay; format: functional, cell-based; conditions: dose 0.06-16 µM, time 24-72 hrs
Procedure, shortened: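 MTT viability time course on the breast cancer cells with increasing compound concentrations for 24, 48 and 72 h. Cells seeded at 3000/well and allowed 12 h before treatment. MTT (5 mg/mL solution) applied for 4 h, crystals dissolved in DMSO, absorbance read at 570/630 nm. Viability expressed relative to untreated cells.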

MDA-MB-231 [4] = assay: Induction of G2/M phase cell cycle arrest in human MDA-MB-231 cells assessed as decrease in p-cdc2 protein expression at 3 to 9 uM measured after 48 hrs by western blot analysis; format: functional, cell-based; conditions: dose 3-9 µM
Procedure, shortened: (§2)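 Cells exposed to graded concentrations for 48 h, then proteins extracted. Run on SDS-PAGE (5–15% gels) and transferred to nitrocellulose. Blocked 2 h in 5% nonfat milk in PBS/0.1% Tween 20, primary antibody overnight at 4 °C, biotin-conjugated secondary 1 h. Visualized on X-ray film with densitometric quantitation; three independent experiments.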

MDA-MB-231 [5] = assay: Cell cycle arrest in human MDA-MB-231 cells assessed as accumulation at S phase at 9 uM measured after 48 hrs by propidium iodide staining based flow cytometry (reference value: 35.54 %); format: functional
MCF7 [6] = assay: Induction of apoptosis in human MCF7 cells assessed as increase in Bax to Bcl2 ratio at 1 to 4 uM measured after 48 hrs by western blot analysis; format: functional, cell-based; conditions: dose 1-4 µM
Procedure, shortened: (§3)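 MCF-7 and MDA-MB-231 breast cancer cells treated 48 h with a concentration series, then lysed for protein. SDS-PAGE on 5–15% gels, transfer to nitrocellulose. Blocked 2 h in 5% nonfat milk/PBS-0.1% Tween 20, primary antibodies overnight at 4 °C, biotin-conjugated secondary 1 h. X-ray film detection with densitometric quantification.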

MDA-MB-231 [7] = assay: Cell cycle arrest in human MDA-MB-231 cells assessed as accumulation at G1 phase at 3 uM measured after 48 hrs by propidium iodide staining based flow cytometry (reference value: 46.28%); format: functional
MDA-MB-231 [8] = assay: Cell cycle arrest in human MDA-MB-231 cells assessed as accumulation at G2/M phase at 3 uM measured after 48 hrs by propidium iodide staining based flow cytometry (reference value: 15.46 %); format: functional
MCF7 [9] = assay: Induction of G2/M phase cell cycle arrest in human MCF7 cells assessed as increase in cdc25c protein expression at 1 to 4 uM measured after 48 hrs by western blot analysis; format: functional, cell-based; conditions: dose 1-4 µM; procedure, shortened: as §2
MDA-MB-231 [10] = assay: Induction of apoptosis in human MDA-MB-231 cells assessed as late apoptotic cells at 9 uM measured after 48 hrs by Annexin V-FITC/propidium iodide staining based flow cytometric analysis (reference value: 0.3 %); format: functional
MDA-MB-231 [11] = assay: Induction of apoptosis in human MDA-MB-231 cells assessed as decrease in Mcl-1 protein expression at 3 to 9 uM measured after 48 hrs by western blot analysis; format: functional, cell-based; conditions: dose 3-9 µM; procedure, shortened: as §3
MDA-MB-231 [12] = assay: Induction of apoptosis in human MDA-MB-231 cells assessed as early apoptotic cells at 3 uM measured after 48 hrs by Annexin V-FITC/propidium iodide staining based flow cytometric analysis (reference value: 1%); format: functional
MDA-MB-231 [13] = assay: Induction of apoptosis in human MDA-MB-231 cells assessed as increase in cleaved caspase 7 protein expression at 3 to 9 uM measured after 48 hrs by western blot analysis; format: functional, cell-based; conditions: dose 3-9 µM; procedure, shortened: as §3
HeLa = assay: Anticancer activity against human HeLa cells assessed as inhibition of cell growth measured after 72 hrs by MTT assay; format: functional, cell-based; procedure, shortened: as §1
PC-3 = assay: Antiproliferative activity against human PC-3 cells assessed as cell growth inhibition measured after 72 hrs by MTT assay; format: functional, cell-based; conditions: PC-3, 72 h; procedure, shortened: as §1
MCF7 [14] = assay: Induction of apoptosis in human MCF7 cells assessed as increase in cleaved caspase 9 protein expression at 4 uM measured after 48 hrs in presence of cdc25c inhibitor, NSC663284 by western blot analysis; format: functional, cell-based
Procedure, shortened: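 Four arms per cell line: untreated, test compound, 0.3 µM NSC663284 alone, and combination. Proteins harvested after 48 h and resolved by SDS-PAGE on 5–15% gels, transferred to nitrocellulose. Blocked 2 h in milk/PBS-Tween, primary antibodies overnight at 4 °C, biotin-conjugated secondary. Read on X-ray film with densitometry.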

MCF7 [15] = assay: Cell cycle arrest in human MCF7 cells assessed as accumulation at S phase at 4 uM measured after 48 hrs by propidium iodide staining based flow cytometry (reference value: 25.34 %); format: functional
MCF7 [16] = assay: Induction of mitochondrial membrane potential loss in human MCF7 cells assessed as green fluorescence intensity at 1 uM measured after 48 hrs by JC1 staining-based flow cytometry analysis (reference value: 8.1 %); format: functional

IC50 (A549): 3.48 µM
IC50 (HeLa): 6.2 µM
IC50 (PC-3): 2.21 µM
SMILES: C[C@H]1O[C@@H](n2cnc3c(N)nc(F)nc32)[C@H](O)[C@H]1OCP(=O)([O-])[O-].[Na+].[Na+]
Activity (MCF7 [1]): inactive
Activity (MCF7 [2]): inactive
Activity (MCF7 [3]): Active
Activity (MDA-MB-231 [4]): Active
Activity (MDA-MB-231 [5]): 32.34%
Activity (MCF7 [6]): Active
Activity (MDA-MB-231 [7]): 44.13%
Activity (MDA-MB-231 [8]): 20.27%
Activity (MCF7 [9]): Active
Activity (MDA-MB-231 [10]): 16%
Activity (MDA-MB-231 [11]): Active
Activity (MDA-MB-231 [12]): 14.5%
Activity (MDA-MB-231 [13]): Active
Activity (MCF7 [14]): inactive
Activity (MCF7 [15]): 31.16%
Activity (MCF7 [16]): 9.1%
